In ChEMBL document CHEMBL4118097, “Selective Inhibitors of Dual Leucine Zipper Kinase (DLK, MAP3K12) with Activity in a Model of Alzheimer's Disease” (J Med Chem, 2017):

How the values were obtained:
[1] = molecular target: Dual specificity tyrosine-phosphorylation-regulated kinase 3 (Homo sapiens) (UniProt O43781); experiment: Inhibition of full length recombinant GST-tagged human DYRK3 expressed in baculovirus expression system at 1 uM by FRET assay relative to control
[2] = molecular target: Dual specificity tyrosine-phosphorylation-regulated kinase 1A (Homo sapiens) (UniProt Q13627); experiment: Inhibition of full length recombinant GST-tagged human DYRK1A expressed in baculovirus expression system at 1 uM by FRET assay relative to control
[3] = molecular target: Epithelial discoidin domain-containing receptor 1 (Homo sapiens) (UniProt Q08345); experiment: Inhibition of recombinant GST-tagged human DDR1 (440 to 876 residues) expressed in baculovirus expression system at 1 uM by FRET assay relative to control
In short: (§1)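 Single-point screen at 1 μM compound in a 220-kinase panel run by Life Technologies (SelectScreen). Z′-LYTE format: phosphorylation of a labeled peptide substrate read by FRET. Values are reported as percent inhibition.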

[4] = molecular target: Death-associated protein kinase 1 (Homo sapiens) (UniProt P53355); experiment: Inhibition of recombinant N-terminal GST-tagged human DAPK1 (1 to 363 residues) expressed in baculovirus expression system at 1 uM by FRET assay relative to control
In short: (§2)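 Single-concentration screen at 1 μM in Life Technologies SelectScreen, across a 220-kinase panel. Z′-LYTE format measures phosphorylation of a labeled peptide by FRET. Results are reported as percent inhibition.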

[5] = molecular target: Macrophage colony-stimulating factor 1 receptor (Homo sapiens, UniProt P07333); experiment: Inhibition of recombinant His-tagged human CSF1R cytoplasmic domain (538 to 910 residues) expressed in baculovirus expression system at 1 uM by FRET assay relative to control; in short: as §1
[6] = molecular target: Serine/threonine-protein kinase Chk1 (Homo sapiens) (UniProt O14757); experiment: Inhibition of recombinant full length His-tagged human CHK1 expressed in baculovirus expression system at 1 uM by FRET assay relative to control
[7] = molecular target: Mitogen-activated protein kinase kinase kinase 5 (Homo sapiens) (UniProt Q99683); experiment: Inhibition of recombinant full length GST-tagged human ASK1 expressed in baculovirus expression system at 1 uM by FRET assay relative to control; in short: as §2
[8] = molecular target: Activin receptor type-1 (Homo sapiens) (UniProt Q04771); experiment: Inhibition of recombinant GST-tagged human ALK2 catalytic domain (147 to end residues) at 1 uM by FRET assay relative to control
[9] = molecular target: Tyrosine-protein kinase Lyn (Homo sapiens) (UniProt P07948); experiment: Inhibition of recombinant full length His-tagged human LYN expressed in baculovirus expression system at 1 uM by FRET assay relative to control
[10] = molecular target: Mitogen-activated protein kinase 8 (Homo sapiens, UniProt P45983); experiment: Inhibition of recombinant full length His-tagged human JNK1alpha1 expressed in baculovirus expression system at 1 uM by FRET assay relative to control
[11] = molecular target: Interleukin-1 receptor-associated kinase 4 (Homo sapiens) (UniProt Q9NWZ3); experiment: Inhibition of recombinant full length His-tagged human IRAK4 expressed in baculovirus expression system at 1 uM by FRET relative to control
[12] = molecular target: Glycogen synthase kinase-3 beta (Homo sapiens) (UniProt P49841); experiment: Inhibition of recombinant full length His-tagged human GSK3beta expressed in baculovirus expression system at 1 uM by FRET relative to control
[13] = molecular target: Receptor-type tyrosine-protein kinase FLT3 (Homo sapiens) (UniProt P36888); experiment: Inhibition of recombinant His-tagged human FLT3 cytoplasmic domain expressed in baculovirus expression system at 1 uM by FRET assay relative to control; in short: as §1
[14] = molecular target: Receptor tyrosine-protein kinase erbB-4 (Homo sapiens) (UniProt Q15303); experiment: Inhibition of recombinant N-terminal GST-tagged human ErbB4 cytoplasmic domain expressed in baculovirus expression system at 1 uM by FRET assay relative to control; in short: as §2
[15] = molecular target: Ephrin type-A receptor 1 (Homo sapiens) (UniProt P21709); experiment: Inhibition of recombinant GST-tagged human EphA1 cytoplasmic domain expressed in baculovirus expression system at 1 uM by FRET assay relative to control; in short: as §1
[16] = molecular target: Serine/threonine-protein kinase Nek6 (Homo sapiens) (UniProt Q9HC98); experiment: Inhibition of recombinant GST-tagged human NEK6 catalytic domain expressed in baculovirus expression system at 1 uM by FRET assay relative to control; in short: as §1
[17] = molecular target: Serine/threonine-protein kinase Nek1 (Homo sapiens) (UniProt Q96PY6); experiment: Inhibition of recombinant full length GST-tagged human NEK1 expressed in baculovirus expression system at 1 uM by FRET assay relative to control; in short: as §2
[18] = molecular target: Serine/threonine-protein kinase mTOR (Homo sapiens) (UniProt P42345); experiment: Inhibition of recombinant GST-tagged human mTOR catalytic domain (1360 to 2549 residues) expressed in baculovirus expression system at 1 uM by FRET assay relative to control; in short: as §1
[19] = molecular target: Tyrosine-protein kinase Mer (Homo sapiens) (UniProt Q12866); experiment: Inhibition of recombinant GST-tagged human Mer cytoplasmic domain expressed in baculovirus expression system at 1 uM by FRET assay relative to control; in short: as §1
[20] = molecular target: Mitogen-activated protein kinase kinase kinase 2 (Homo sapiens) (UniProt Q9Y2U5); experiment: Inhibition of recombinant full length GST-tagged human MEKK2 expressed in baculovirus expression system at 1 uM by FRET assay relative to control
In short: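 Part of a 220-kinase panel run at a single concentration of 1 μM. Z′-LYTE format: phosphorylation of a labelled peptide read by FRET. Values reported as percent inhibition.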

[21] = molecular target: Non-receptor tyrosine-protein kinase TYK2 (Homo sapiens) (UniProt P29597); experiment: Inhibition of recombinant N-terminal GST-tagged human TYK2 (833 to 1187 residues) expressed in baculovirus expression system at 1 uM by FRET assay relative to control; in short: as §2
[22] = molecular target: Serine/threonine-protein kinase 33 (Homo sapiens) (UniProt Q9BYT3); experiment: Inhibition of recombinant full length His-tagged human STK33 expressed in baculovirus expression system at 1 uM by FRET assay relative to control
[23] = molecular target: Tyrosine-protein kinase receptor TYRO3 (Homo sapiens) (UniProt Q06418); experiment: Inhibition of recombinant full length GST-tagged human Rse cytoplasmic domain (451 to 890 residues) expressed in baculovirus expression system at 1 uM by FRET assay relative to control; in short: as §2
[24] = molecular target: Adrenergic receptor alpha-2 (Homo sapiens) (UniProt P08913+P18825+P18089); experiment: Binding affinity to alpha2 adrenergic receptor (unknown origin) at 10 uM relative to control; type: protein assay
In short: (§3)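 Broad radioligand-binding and enzyme screening panel covering 42 targets (biogenic amine and neuropeptide receptors, ion channels, neurotransmitter transporters, acetylcholinesterase). Single test concentration of 10 μM. Results expressed as binding relative to control, with a hit defined as >50% of control.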

[25] = molecular target: Acetylcholinesterase (Homo sapiens) (UniProt P22303); experiment: Binding affinity to acetylcholinesterase (unknown origin) at 10 uM relative to control; in short: as §3
[26] = molecular target: Serine/threonine-protein kinase D1 (Homo sapiens) (UniProt Q15139); experiment: Inhibition of PKD1 (unknown origin) at 1 uM by FRET assay relative to control
Chain of Serine/threonine-protein kinase D1 (Homo sapiens) (Q15139 whole entry, looked up): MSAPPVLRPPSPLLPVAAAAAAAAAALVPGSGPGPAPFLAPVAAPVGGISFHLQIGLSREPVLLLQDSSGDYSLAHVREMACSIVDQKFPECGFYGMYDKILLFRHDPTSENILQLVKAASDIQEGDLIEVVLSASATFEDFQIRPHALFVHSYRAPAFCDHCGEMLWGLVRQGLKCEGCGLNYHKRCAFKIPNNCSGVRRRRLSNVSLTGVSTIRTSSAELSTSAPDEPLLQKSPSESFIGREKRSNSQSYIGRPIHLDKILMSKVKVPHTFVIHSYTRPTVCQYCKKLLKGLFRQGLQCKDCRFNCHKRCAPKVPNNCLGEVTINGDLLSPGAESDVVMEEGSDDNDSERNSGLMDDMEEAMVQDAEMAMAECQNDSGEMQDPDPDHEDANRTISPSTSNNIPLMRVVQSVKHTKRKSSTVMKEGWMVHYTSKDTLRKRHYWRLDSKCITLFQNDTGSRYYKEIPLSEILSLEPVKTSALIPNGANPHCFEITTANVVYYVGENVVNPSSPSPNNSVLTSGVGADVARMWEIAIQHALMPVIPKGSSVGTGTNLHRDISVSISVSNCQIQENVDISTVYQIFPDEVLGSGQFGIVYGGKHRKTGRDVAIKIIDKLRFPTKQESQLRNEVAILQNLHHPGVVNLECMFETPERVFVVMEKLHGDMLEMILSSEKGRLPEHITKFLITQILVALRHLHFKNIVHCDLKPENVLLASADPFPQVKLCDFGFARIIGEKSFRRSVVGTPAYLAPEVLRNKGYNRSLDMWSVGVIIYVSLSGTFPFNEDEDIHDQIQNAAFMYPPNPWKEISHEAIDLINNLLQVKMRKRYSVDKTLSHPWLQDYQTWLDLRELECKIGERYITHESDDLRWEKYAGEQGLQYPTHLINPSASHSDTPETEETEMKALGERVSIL

Chain of Serine/threonine-protein kinase Chk1 (Homo sapiens) (O14757 whole entry): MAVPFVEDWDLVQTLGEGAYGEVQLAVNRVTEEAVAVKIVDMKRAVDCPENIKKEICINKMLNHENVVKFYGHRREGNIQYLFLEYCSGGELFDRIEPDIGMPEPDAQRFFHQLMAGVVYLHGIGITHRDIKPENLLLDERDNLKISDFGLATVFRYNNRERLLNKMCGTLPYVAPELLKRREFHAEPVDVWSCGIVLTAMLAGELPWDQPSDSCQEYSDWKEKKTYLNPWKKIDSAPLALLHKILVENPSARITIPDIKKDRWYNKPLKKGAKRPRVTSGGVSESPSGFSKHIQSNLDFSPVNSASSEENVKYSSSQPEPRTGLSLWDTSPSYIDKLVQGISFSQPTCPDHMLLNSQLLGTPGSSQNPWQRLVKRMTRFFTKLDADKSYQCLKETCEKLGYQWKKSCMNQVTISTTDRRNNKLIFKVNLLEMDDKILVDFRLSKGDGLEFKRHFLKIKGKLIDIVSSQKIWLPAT
Chain of Tyrosine-protein kinase Lyn (Homo sapiens) (P07948 2-512 limits assumed): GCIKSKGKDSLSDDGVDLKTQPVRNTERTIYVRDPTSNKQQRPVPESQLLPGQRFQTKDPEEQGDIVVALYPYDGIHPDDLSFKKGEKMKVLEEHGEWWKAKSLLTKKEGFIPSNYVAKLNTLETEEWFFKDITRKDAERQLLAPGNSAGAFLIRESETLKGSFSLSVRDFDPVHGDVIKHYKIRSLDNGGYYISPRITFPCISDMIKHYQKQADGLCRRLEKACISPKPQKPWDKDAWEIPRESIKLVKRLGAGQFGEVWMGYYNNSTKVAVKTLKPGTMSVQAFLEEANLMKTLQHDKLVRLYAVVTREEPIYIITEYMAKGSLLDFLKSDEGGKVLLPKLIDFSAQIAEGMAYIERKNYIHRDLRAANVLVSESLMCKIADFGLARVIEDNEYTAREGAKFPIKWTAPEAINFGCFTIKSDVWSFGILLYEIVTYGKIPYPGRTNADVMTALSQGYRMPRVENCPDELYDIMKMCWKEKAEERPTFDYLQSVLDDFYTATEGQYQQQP
Chain of Serine/threonine-protein kinase Nek6 (Homo sapiens) (Q9HC98 whole entry, the tested form may be a part): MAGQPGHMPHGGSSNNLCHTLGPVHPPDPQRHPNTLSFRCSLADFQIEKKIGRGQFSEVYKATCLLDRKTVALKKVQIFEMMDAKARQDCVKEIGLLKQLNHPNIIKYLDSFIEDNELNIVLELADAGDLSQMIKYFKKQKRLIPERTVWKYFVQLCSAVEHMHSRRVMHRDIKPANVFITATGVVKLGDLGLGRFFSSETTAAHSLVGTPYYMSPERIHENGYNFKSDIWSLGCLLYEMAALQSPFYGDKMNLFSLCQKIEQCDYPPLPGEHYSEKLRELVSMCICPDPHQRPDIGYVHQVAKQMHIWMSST
Chain of Acetylcholinesterase (Homo sapiens) (P22303 whole entry): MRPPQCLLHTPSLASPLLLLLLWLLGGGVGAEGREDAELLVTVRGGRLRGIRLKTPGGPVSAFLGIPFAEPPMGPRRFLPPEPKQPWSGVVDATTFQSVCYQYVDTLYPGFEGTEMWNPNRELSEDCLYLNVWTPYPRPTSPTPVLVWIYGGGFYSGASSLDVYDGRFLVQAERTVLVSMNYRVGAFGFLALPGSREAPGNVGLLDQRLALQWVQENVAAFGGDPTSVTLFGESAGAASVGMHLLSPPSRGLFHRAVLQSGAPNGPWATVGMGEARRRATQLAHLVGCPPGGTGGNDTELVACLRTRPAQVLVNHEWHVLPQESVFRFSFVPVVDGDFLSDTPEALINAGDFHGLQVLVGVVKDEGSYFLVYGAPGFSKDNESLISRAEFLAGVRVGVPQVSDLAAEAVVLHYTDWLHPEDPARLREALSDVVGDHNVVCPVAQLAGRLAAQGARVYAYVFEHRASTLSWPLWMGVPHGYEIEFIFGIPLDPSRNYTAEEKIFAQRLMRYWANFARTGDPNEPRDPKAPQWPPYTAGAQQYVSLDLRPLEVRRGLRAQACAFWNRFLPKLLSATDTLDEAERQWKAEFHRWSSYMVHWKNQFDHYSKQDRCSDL
Chain of Mitogen-activated protein kinase kinase kinase 2 (Homo sapiens) (Q9Y2U5 whole entry): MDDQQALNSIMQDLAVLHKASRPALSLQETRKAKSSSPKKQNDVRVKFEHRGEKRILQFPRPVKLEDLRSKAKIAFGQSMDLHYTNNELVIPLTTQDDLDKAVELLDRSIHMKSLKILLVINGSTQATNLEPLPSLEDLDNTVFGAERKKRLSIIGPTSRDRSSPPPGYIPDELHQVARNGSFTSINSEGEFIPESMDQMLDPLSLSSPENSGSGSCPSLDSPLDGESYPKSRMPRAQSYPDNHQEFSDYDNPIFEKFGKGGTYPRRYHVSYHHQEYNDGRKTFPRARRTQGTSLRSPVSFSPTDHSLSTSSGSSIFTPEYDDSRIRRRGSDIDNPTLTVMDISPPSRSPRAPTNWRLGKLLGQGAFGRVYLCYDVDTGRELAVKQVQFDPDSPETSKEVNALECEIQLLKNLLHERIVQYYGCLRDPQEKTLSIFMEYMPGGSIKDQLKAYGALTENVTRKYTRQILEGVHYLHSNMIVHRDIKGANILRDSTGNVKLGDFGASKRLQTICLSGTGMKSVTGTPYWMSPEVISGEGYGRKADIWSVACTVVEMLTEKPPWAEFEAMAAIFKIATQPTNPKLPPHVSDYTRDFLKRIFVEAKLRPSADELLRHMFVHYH
Chain of Receptor tyrosine-protein kinase erbB-4 (Homo sapiens) (Q15303 whole entry, the tested form may be a part): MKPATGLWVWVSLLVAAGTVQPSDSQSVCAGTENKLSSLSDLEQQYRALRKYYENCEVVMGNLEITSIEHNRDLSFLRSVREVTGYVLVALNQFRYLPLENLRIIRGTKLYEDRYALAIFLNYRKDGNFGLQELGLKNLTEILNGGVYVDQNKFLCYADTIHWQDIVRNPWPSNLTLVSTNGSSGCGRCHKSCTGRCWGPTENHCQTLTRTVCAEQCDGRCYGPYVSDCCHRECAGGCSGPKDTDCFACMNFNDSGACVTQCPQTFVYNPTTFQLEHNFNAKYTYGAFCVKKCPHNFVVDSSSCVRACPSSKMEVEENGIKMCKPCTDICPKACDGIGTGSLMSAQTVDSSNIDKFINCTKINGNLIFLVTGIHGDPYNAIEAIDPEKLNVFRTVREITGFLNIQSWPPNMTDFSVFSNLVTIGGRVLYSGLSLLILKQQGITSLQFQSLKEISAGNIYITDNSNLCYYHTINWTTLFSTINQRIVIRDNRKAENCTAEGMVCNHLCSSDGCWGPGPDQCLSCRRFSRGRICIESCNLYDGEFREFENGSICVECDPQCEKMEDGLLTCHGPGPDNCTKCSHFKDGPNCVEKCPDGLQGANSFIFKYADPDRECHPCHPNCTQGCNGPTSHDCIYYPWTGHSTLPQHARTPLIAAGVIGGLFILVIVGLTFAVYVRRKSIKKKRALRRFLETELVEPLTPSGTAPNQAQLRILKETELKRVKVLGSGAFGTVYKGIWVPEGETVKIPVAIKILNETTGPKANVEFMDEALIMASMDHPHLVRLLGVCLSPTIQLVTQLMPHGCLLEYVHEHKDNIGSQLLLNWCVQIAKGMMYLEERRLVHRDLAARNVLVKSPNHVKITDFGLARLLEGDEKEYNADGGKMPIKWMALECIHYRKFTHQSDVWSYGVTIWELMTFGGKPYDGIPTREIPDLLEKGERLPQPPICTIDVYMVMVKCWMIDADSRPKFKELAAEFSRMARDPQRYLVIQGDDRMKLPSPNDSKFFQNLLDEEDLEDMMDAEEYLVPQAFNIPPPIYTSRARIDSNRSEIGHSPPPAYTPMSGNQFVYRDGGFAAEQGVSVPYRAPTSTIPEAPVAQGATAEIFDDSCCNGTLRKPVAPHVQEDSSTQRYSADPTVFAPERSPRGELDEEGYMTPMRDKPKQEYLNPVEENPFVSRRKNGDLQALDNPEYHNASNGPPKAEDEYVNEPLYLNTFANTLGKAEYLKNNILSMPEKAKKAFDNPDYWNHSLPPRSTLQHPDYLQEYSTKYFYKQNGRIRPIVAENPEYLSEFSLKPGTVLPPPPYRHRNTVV

SMILES	inhibition [1] [%]	inhibition [2] [%]	inhibition [3] [%]	inhibition [4] [%]	inhibition [5] [%]	inhibition [6] [%]	inhibition [7] [%]	inhibition [8] [%]	inhibition [9] [%]	inhibition [10] [%]	inhibition [11] [%]	inhibition [12] [%]	inhibition [13] [%]	inhibition [14] [%]	inhibition [15] [%]	inhibition [16] [%]	inhibition [17] [%]	inhibition [18] [%]	inhibition [19] [%]	inhibition [20] [%]	other results
Nc1ncc(-c2cc([C@H]3[C@@H]4CN(C5COC5)C[C@@H]43)n(CC3CC3)n2)cc1C(F)(F)F	-7.9	3.9	-1.5	14	54.1	2.9	3.1	25.8	17.9	1.5	5.3	1.3	66.5	5.3	30.8	0.3	3.6	-0.8	37	4	inhibition [21]: 9.3%; inhibition [22]: 2.8%; inhibition [23]: 11.3%; Activity [24]: > 50%; Activity [25]: > 50%; inhibition [26]: 10%
CC(C)n1nc(-c2cnc(N)c(OC(F)(F)F)c2)cc1[C@H]1[C@@H]2CN(C3COC3)C[C@@H]21	0.6	7	5.2	-5.1	46.3	4.4	-5.3	10.9	15.6	9.1	-1.3	11.3	52.5	2.5	13.5	5.1	5.7	7.9	22.5	0.5	inhibition [21]: 10.7%; inhibition [22]: 2.4%; inhibition [23]: 11.2%; Activity [24]: > 50%; Activity [25]: > 50%; inhibition [26]: 20%
